Active and inactive are the calls of the source. No cut-off for these calls is given here.
Tests used:
Mus musculus [1] = assay: Toxicity in CD1 mouse kidney at 300 mg/kg, ip after 3 days by histological study; type: organism-based; parameters: dose 300 mg/kg, route intraperitoneal; conditions: in vivo, 72 h
In short: (§1)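 Healthy female CD1 mice (20–22 g), 5–7 per group, given a single oral (intragastric) or i.p. dose in saline:Tween 80 (4:1) vehicle. Sacrificed on day 3 after ether anaesthesia. Organs fixed in 10% aqueous formalin for histology. Scored against untreated animals from no change to +++ (many changes).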

Mus musculus [2] = assay: Toxicity in CD1 mouse lung at 300 mg/kg, ip after 3 days by histological study; type: organism-based; parameters: dose 300 mg/kg, route intraperitoneal; conditions: in vivo, 72 h; in short: as §1
Trypanosoma cruzi [3] = assay: Antitrypanosomal activity against Trypanosoma cruzi infected in po dosed CD1 mouse assessed as prevention of amastigote nest in heart administered daily for 14 days measured on day 45; type: functional, organism-based
In short: (§2)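 T. cruzi, a Uruguayan patient isolate, was inoculated intradermally into 2-month-old female CD1 mice (20–22 g). Dosing began on day 15 after parasitaemia was observed. Drugs were suspended in saline:Tween 80 (4:1) and given by intragastric syringe once daily for 14 days, with untreated controls. On day 45 after treatment start, heart and muscle sections were scored by two independent observers for amastigotes and inflammatory infiltrates. Groups had 5–7 mice.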

Mus musculus [4] = assay: Toxicity in CD1 mouse brain at 450 mg/kg, po after 3 days by histological study; type: organism-based; parameters: dose 450 mg/kg, route oral; conditions: in vivo, 72 h; in short: as §1
Mus musculus [5] = assay: Toxicity in CD1 mouse assessed as decrease in weight respect to day zero at 150 mg/kg, ip after 3 days; type: organism-based; parameters: dose 150 mg/kg, route intraperitoneal; scale not given: the % may be the effect or the level left; conditions: in vivo, 72 h
In short: (§3)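 Healthy 2-month-old female CD1 mice (20–22 g, 5–7 per group) received one dose. Oral doses of 450 or 300 mg/kg were given by intragastric syringe; i.p. doses of 300 or 150 mg/kg by injection. Drugs were suspended in saline:Tween 80 (4:1), and a vehicle-only control was included. Mice were weighed and observed daily for 3 days. Weight change is expressed as percent relative to day zero.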

Trypanosoma cruzi [6] = assay: Antitrypanosomal activity against Trypanosoma cruzi infected in po dosed CD1 mouse assessed as prevention of inflammatory infiltrates in heart administered daily for 14 days measured on day 45; type: functional, organism-based; in short: as §2
Mus musculus [7] = assay: Toxicity in CD1 mouse assessed as survival at 300 mg/kg, po after 3 days; type: organism-based; parameters: dose 300 mg/kg, route oral; conditions: in vivo, 72 h
In short: (§4)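 Healthy 2-month-old female CD1 mice (20–22 g), groups of 5–7, given one oral dose by intragastric syringe or one i.p. injection. Compound suspended in saline:Tween 80 (4:1) with sonication just before dosing; vehicle-treated controls included. Weighed and observed daily over 3 days for skin, physical aspect, activity and faeces; survival recorded at day 3.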

Mus musculus [8] = assay: Toxicity in CD1 mouse intestine at 300 mg/kg, ip after 3 days by histological study; type: organism-based; parameters: dose 300 mg/kg, route intraperitoneal; conditions: in vivo, 72 h; in short: as §1
Mus musculus [9] = assay: Toxicity in CD1 mouse intestine at 450 mg/kg, po after 3 days by histological study; type: organism-based; parameters: dose 450 mg/kg, route oral; conditions: in vivo, 72 h; in short: as §1
Mus musculus [10] = assay: Toxicity in CD1 mouse heart at 300 mg/kg, ip after 3 days by histological study; type: organism-based; parameters: dose 300 mg/kg, route intraperitoneal; conditions: in vivo, 72 h; in short: as §1
Mus musculus [11] = assay: Toxicity in CD1 mouse assessed as decrease in weight respect to day zero at 450 mg/kg, po after 3 days; type: organism-based; parameters: dose 450 mg/kg, route oral; scale not given: the % may be the effect or the level left; conditions: in vivo, 72 h; in short: as §3
Mus musculus [12] = assay: Toxicity in CD1 mouse assessed as decrease in weight respect to day zero at 300 mg/kg, po after 3 days; type: organism-based; parameters: dose 300 mg/kg, route oral; scale not given: the % may be the effect or the level left; conditions: in vivo, 72 h; in short: as §3
Mus musculus [13] = assay: Toxicity in CD1 mouse assessed as survival at 150 mg/kg, ip after 3 days; type: organism-based; parameters: dose 150 mg/kg, route intraperitoneal; conditions: in vivo, 72 h; in short: as §4
Mus musculus [14] = assay: Toxicity in CD1 mouse heart at 450 mg/kg, po after 3 days by histological study; type: organism-based; parameters: dose 450 mg/kg, route oral; conditions: in vivo, 72 h; in short: as §1
Mus musculus [15] = assay: Toxicity in CD1 mouse kidney at 450 mg/kg, po after 3 days by histological study; type: organism-based; parameters: dose 450 mg/kg, route oral; conditions: in vivo, 72 h; in short: as §1
Mus musculus [16] = assay: Toxicity in CD1 mouse assessed as survival at 300 mg/kg, ip after 3 days; type: organism-based; parameters: dose 300 mg/kg, route intraperitoneal; conditions: in vivo, 72 h; in short: as §4
Mus musculus [17] = assay: Toxicity in CD1 mouse brain at 300 mg/kg, ip after 3 days by histological study; type: organism-based; parameters: dose 300 mg/kg, route intraperitoneal; conditions: in vivo, 72 h; in short: as §1
Mus musculus [18] = assay: Toxicity in CD1 mouse lung at 450 mg/kg, po after 3 days by histological study; type: organism-based; parameters: dose 450 mg/kg, route oral; conditions: in vivo, 72 h; in short: as §1
Mus musculus [19] = assay: Toxicity in CD1 mouse liver at 300 mg/kg, ip after 3 days by histological study; type: organism-based; parameters: dose 300 mg/kg, route intraperitoneal; conditions: in vivo, 72 h; in short: as §1
Trypanosoma cruzi [20] = assay: Growth inhibition of Trypanosoma cruzi Tulahuen 2 epimastigote at 5 uM after 5 days; type: functional; parameters: Activity: scale not given: the % may be the effect or the level left; conditions: for inhibition of growth at 5 µM: Trypanosoma cruzi, Tulahuen 2, 120 h, read-out: GI
Mus musculus [21] = assay: Toxicity in CD1 mouse assessed as survival at 450 mg/kg, po after 3 days; type: organism-based; parameters: dose 450 mg/kg, route oral; conditions: in vivo, 72 h; in short: as §4
Mus musculus [22] = assay: Toxicity in CD1 mouse liver at 450 mg/kg, po after 3 days by histological study; type: organism-based; parameters: dose 450 mg/kg, route oral; conditions: in vivo, 72 h; in short: as §1
Mus musculus [23] = assay: Toxicity in CD1 mouse assessed as haemoglobin level at 450 mg/kg, po after 3 days; type: organism-based; parameters: dose 450 mg/kg, route oral; conditions: in vivo, 72 h
In short: (§5)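 Healthy female CD1 mice (5–7 per group) received a single oral dose of 450 mg/kg or an i.p. dose of 300 mg/kg, with vehicle controls. On day 3 they were sacrificed under ether anaesthesia. Blood was drawn from the subclavian artery and kept at 0 °C in EDTA or heparin. Leukocytes, haemoglobin, haematocrit, GPT and GOT were measured within 24 h and compared with normal ranges.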

Mus musculus [24] = assay: Toxicity in CD1 mouse assessed as decrease in weight respect to day zero at 300 mg/kg, ip after 3 days; type: organism-based; parameters: dose 300 mg/kg, route intraperitoneal; scale not given: the % may be the effect or the level left; conditions: in vivo, 72 h; in short: as §3
Mus musculus [25] = assay: Toxicity in CD1 mouse assessed as hematocrite level at 300 mg/kg, ip after 3 days; type: organism-based; parameters: dose 300 mg/kg, route intraperitoneal; conditions: in vivo, 72 h; in short: as §5
Mus musculus [26] = assay: Toxicity in CD1 mouse assessed as glutamic-oxalacetate transaminase level at 300 mg/kg, ip after 3 days; type: organism-based; parameters: dose 300 mg/kg, route intraperitoneal; conditions: in vivo, 72 h; in short: as §5
Mus musculus [27] = assay: Toxicity in CD1 mouse assessed as glutamic-pyruvate transaminase level at 300 mg/kg, ip after 3 days; type: organism-based; parameters: dose 300 mg/kg, route intraperitoneal; conditions: in vivo, 72 h; in short: as §5
Mus musculus [28] = assay: Toxicity in CD1 mouse assessed as leukocyte level at 450 mg/kg, po after 3 days; type: organism-based; parameters: dose 450 mg/kg, route oral; conditions: in vivo, 72 h; in short: as §5
Mus musculus [29] = assay: Toxicity in CD1 mouse assessed as haemoglobin level at 300 mg/kg, ip after 3 days; type: organism-based; parameters: dose 300 mg/kg, route intraperitoneal; conditions: in vivo, 72 h; in short: as §5
Mus musculus [30] = assay: Toxicity in CD1 mouse assessed as increase in weight respect to day zero at 450 mg/kg, po after 3 days; conditions: in vivo, 72 h
Mus musculus [31] = assay: Toxicity in CD1 mouse assessed as glutamic-pyruvate transaminase level at 450 mg/kg, po after 3 days; type: organism-based; parameters: dose 450 mg/kg, route oral; conditions: in vivo, 72 h; in short: as §5
Mus musculus [32] = assay: Toxicity in CD1 mouse assessed as leukocyte level at 300 mg/kg, ip after 3 days; type: organism-based; parameters: dose 300 mg/kg, route intraperitoneal; conditions: in vivo, 72 h; in short: as §5
Mus musculus [33] = assay: Toxicity in CD1 mouse assessed as hematocrite level at 450 mg/kg, po after 3 days; type: organism-based; parameters: dose 450 mg/kg, route oral; conditions: in vivo, 72 h; in short: as §5
Mus musculus [34] = assay: Toxicity in CD1 mouse assessed as glutamic-oxalacetate transaminase level at 450 mg/kg, po after 3 days; type: organism-based; parameters: dose 450 mg/kg, route oral; conditions: in vivo, 72 h; in short: as §5
Mus musculus [35] = assay: Toxicity in CD1 mouse assessed as increase in weight respect to day zero at 300 mg/kg, ip after 3 days; type: organism-based; parameters: dose 300 mg/kg, route intraperitoneal; conditions: in vivo, 72 h; in short: as §3

Compound	Activity (Mus musculus [1])	Activity (Mus musculus [2])	Activity (Trypanosoma cruzi [3])	Activity (Mus musculus [4])	Activity (Trypanosoma cruzi [6])	Activity (Mus musculus [7])	Activity (Mus musculus [8])	Activity (Mus musculus [9])	Activity (Mus musculus [10])	Activity (Mus musculus [11])	Activity (Mus musculus [12])	Activity (Mus musculus [14])	Activity (Mus musculus [15])	Activity (Mus musculus [16])	Activity (Mus musculus [17])	Activity (Mus musculus [18])	Activity (Mus musculus [19])	inhibition of growth at 5 µM (Trypanosoma cruzi [20])	Activity (Mus musculus [21])	Activity (Mus musculus [22])	other results
CCCCNC(=O)N/N=C/c1ccc([N+](=O)[O-])o1	Toxic	Non-toxic	Active	Non-toxic	Active	Non-toxic	Non-toxic	Toxic	Non-toxic	1%	4%	Non-toxic	Toxic	Toxic	Non-toxic	Non-toxic	Toxic	30%	Non-toxic	Toxic	Activity (Mus musculus [5]): 6%; Activity (Mus musculus [13]): Non-toxic
CCCCCCOC(=O)N/N=C/c1ccc([N+](=O)[O-])o1	Non-toxic	Non-toxic	–	Non-toxic	–	–	Non-toxic	Non-toxic	Non-toxic	–	–	Non-toxic	Non-toxic	–	Non-toxic	Non-toxic	Toxic	93%	Non-toxic	Toxic	Activity (Mus musculus [23]): 10.6 g/dL; Activity (Mus musculus [24]): 0%; Activity (Mus musculus [25]): 38.7%; Activity (Mus musculus [26]): 140 IU/L; Activity (Mus musculus [27]): 32 IU/L; Activity (Mus musculus [28]): 2700 µL⁻¹; Activity (Mus musculus [29]): 12.3 g/dL; Activity (Mus musculus [30]): 3%; Activity (Mus musculus [31]): 34 IU/L; Activity (Mus musculus [32]): 4900 µL⁻¹; Activity (Mus musculus [33]): 34.4%; Activity (Mus musculus [34]): 192 IU/L
CC1CS(=O)(=O)CCN1/N=C/c1ccc([N+](=O)[O-])o1 (stereo not drawn) [NIFURTIMOX]	Non-toxic	Non-toxic	–	Non-toxic	–	Non-toxic	Non-toxic	Non-toxic	Non-toxic	6%	0%	Non-toxic	Toxic	Non-toxic	Non-toxic	Non-toxic	Toxic	46%	Non-toxic	Toxic	Activity (Mus musculus [23]): 13.5 g/dL; Activity (Mus musculus [24]): 3%; Activity (Mus musculus [25]): 39.3%; Activity (Mus musculus [26]): 177 IU/L; Activity (Mus musculus [27]): 32.5 IU/L; Activity (Mus musculus [28]): 6700 µL⁻¹; Activity (Mus musculus [29]): 13.2 g/dL; Activity (Mus musculus [31]): 49 IU/L; Activity (Mus musculus [32]): 5100 µL⁻¹; Activity (Mus musculus [33]): 42.4%; Activity (Mus musculus [34]): 162 IU/L
COCCNC(=O)N/N=C/c1ccc([N+](=O)[O-])o1	Non-toxic	Non-toxic	Active	Non-toxic	Active	Non-toxic	Non-toxic	Non-toxic	Non-toxic	0%	0%	Non-toxic	Toxic	Toxic	Non-toxic	Non-toxic	Toxic	20%	Non-toxic	Toxic	Activity (Mus musculus [5]): 1%; Activity (Mus musculus [13]): Non-toxic
CCCCCCOC(=O)N/N=C/C=C/c1ccc([N+](=O)[O-])o1	Non-toxic	Non-toxic	Active	Non-toxic	Active	–	Non-toxic	Non-toxic	Non-toxic	–	–	Non-toxic	Toxic	Non-toxic	Non-toxic	Non-toxic	Toxic	–	Non-toxic	Toxic	Activity (Mus musculus [23]): 13.5 g/dL; Activity (Mus musculus [25]): 22.9%; Activity (Mus musculus [26]): 172 IU/L; Activity (Mus musculus [27]): 33 IU/L; Activity (Mus musculus [28]): 6600 µL⁻¹; Activity (Mus musculus [29]): 12 g/dL; Activity (Mus musculus [30]): 2%; Activity (Mus musculus [31]): 42 IU/L; Activity (Mus musculus [32]): 5300 µL⁻¹; Activity (Mus musculus [35]): 2%; Activity (Mus musculus [33]): 42.1%; Activity (Mus musculus [34]): 164 IU/L; Activity (Trypanosoma cruzi [20]): 86%
